MrgX1 allo act: positive allosteric modulators of MrgX1, primary screen, HEK293 cells, Fluo-4 calcium flux | Mas-related G-protein coupled receptor member X1 (Homo sapiens), Q96LB2 | FDSS; active compounds read high | B-score at 10 µM | 310,000 tested, 0.63% active | AID 588675, 2011;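 active = plate-corrected calcium response at least 3 library SD above typical, normal starting fluorescence, not activating the receptor alone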;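 note: compound read alongside a low EC10 to EC30 dose of BAM8-22 agonist; peak minus trough fluorescence over baseline measured at the second addition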
Target sequence (Q96LB2 whole entry, looked up): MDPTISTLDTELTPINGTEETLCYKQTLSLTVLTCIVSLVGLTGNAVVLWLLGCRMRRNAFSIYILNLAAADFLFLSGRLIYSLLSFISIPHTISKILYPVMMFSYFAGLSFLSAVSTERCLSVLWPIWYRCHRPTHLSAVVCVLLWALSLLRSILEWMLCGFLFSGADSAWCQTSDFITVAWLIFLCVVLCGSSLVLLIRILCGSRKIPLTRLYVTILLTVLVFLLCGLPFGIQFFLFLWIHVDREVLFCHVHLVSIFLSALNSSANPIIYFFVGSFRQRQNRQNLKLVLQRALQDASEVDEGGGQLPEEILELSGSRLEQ
MrgX1 antag: antagonists of human MrgX1 receptor, primary screen, HEK293 cells, Fluo-4 calcium flux | AID 588676, 2011 | 310,000 tested, 1.3% active | BAM8-22 antagonism; active compounds read low | B-score at 10 µM | Mas-related G-protein coupled receptor member X1 (Homo sapiens), Q96LB2;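 active = calcium-response B-score plate-corrected more than 3 library SD below zero, starting fluorescence within 5 deviations, no agonist response on first addition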;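 note: peak minus trough fluorescence over baseline after final BAM8-22 challenge near maximal dose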
RGS4 pot: RGS4 potentiators or activators, primary screen, cell-based, HEK293 M3R inducible RGS4, calcium flux; carbachol calcium flux Fluo4; active compounds read low; B-score at 10 µM; 310,000 tested, 0.92% active; AID 463111, 2010;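 active = B-score of the integrated calcium signal more than 4 SD below the library mean, with starting fluorescence not abnormally high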;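 note: negative B-score means reduced calcium response which marks RGS4 activation or potentiation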
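Assay system: HEK293 FlpIn-TREx cells, stable M3R, doxycycline-inducible RGS4 / Probe or stimulus: carbachol, ECmax concentration / Times: overnight RGS4 induction, 30 min dye load 37 °C, 20 min compound RT / Signal: kinetic calcium fluorescence imaging with Fluo4-AM dye, 2 µM / Measure: Agonist-evoked peak-minus-minimum fluorescence over baseline, integrated ratio, B score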
MrgX1 agonist: agonists of human MrgX1 receptor, primary screen, HEK293 cells, Fluo-4 calcium flux; AID 588627, 2011; B-score at 10 µM; Mas-related G-protein coupled receptor member X1 (Homo sapiens), Q96LB2; 310,000 tested, 0.44% active; Fluo-4 calcium fluorescence, agonist mode; active compounds read high;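 active = calcium response B-score plate-corrected fluorescence ratio at least 3 library SD, with starting fluorescence B-score inside 5 SD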
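times = overnight plating, then 30 min 37 °C plus 30 min room-temperature dye loading | assay system = stable human MrgX1 HEK293 cell line | input = fifteen thousand cells per well | signal = kinetic calcium dye fluorescence, Fluo-4 NW | dosing = compound delivered in addition one of three | read-out = B-scored fluorescence response ratio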
RGS4 inh: RGS4 inhibitors, primary screen, cell-based, HEK293 M3R inducible RGS4, calcium flux; Regulator of G-protein signaling 4 (Homo sapiens), P49798; Fluo-4 calcium flux; active compounds read high; triggered by carbachol at its EC20; B-score at 10 µM; 310,000 tested, 0.45% active;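 active = B-score, a plate-corrected calcium signal, over three deviations above library mean, with baseline fluorescence within five deviations of library mean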;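 note: RGS4 expression induced by doxycycline in cells with stable M3 receptor; B-score is computed from the integrated fluorescence ratio over baseline after carbachol; higher B-score means a larger calcium signal and so more RGS4 inhibition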
Target sequence (P49798 whole entry, looked up): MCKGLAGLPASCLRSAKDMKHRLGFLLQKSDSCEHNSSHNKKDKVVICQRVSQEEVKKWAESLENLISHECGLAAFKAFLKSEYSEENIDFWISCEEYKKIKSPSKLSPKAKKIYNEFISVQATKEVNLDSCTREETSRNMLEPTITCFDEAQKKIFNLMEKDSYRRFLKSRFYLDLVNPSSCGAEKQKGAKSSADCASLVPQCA
RGS4 act valid: reduced carbachol calcium response, RGS4-induced M3R cells, confirmation, RGS4 activator project, cell-based, HEK293 M3R/RGS4 inducible, calcium flux, duplicate; shares compounds with RGS4 pot; inhibition, % at 10 µM; carbachol calcium flux Fluo4; 1,100 tested, 89% active; AID 602282, 2012;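 active = inhibition above 3 SD of the buffer control wells, cut at about 41% in these data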;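 note: signal is the integrated peak-minus-minimum Fluo4 fluorescence over baseline ratio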
RGS4 act ctr: RGS4 activator counter-screen hit in non-induced cells; shares compounds with RGS4 pot; HEK293 M3R non-induced RGS4, Fluo4 calcium flux; after carbachol challenge at its EC90; inhibition, % at 10 µM; 1,100 tested, 82% active; AID 602283;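 active = inhibition exceeding 3 SD of buffer-only control wells, cut at about 26% in these data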;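 note: percent drop in integrated peak-minus-baseline over baseline Fluo4 ratio after carbachol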
Each line names hits and unclear results; the compound was inactive in the other large screens (follow-up assays come after a bar, where shown). In the library only some 3.5% were active in any assay of this set; here they are far more common.

C/C(=N/NC(=O)CNC(=O)c1ccccn1)c1cccc([N+](=O)[O-])c1	none
c1ccc(Oc2cccc(OCCCCN3CCCC3)c2)cc1	RGS4 pot -11 | RGS4 act valid 94 | RGS4 act ctr 88
COc1cc(C(=O)NCCOc2ccccc2)c(Br)c(OC)c1OC	none
O=C(c1ccc(C(=O)N2CCCc3ccccc32)s1)N1CCCc2ccccc21	none
CCC(CO)NCc1cc(OC)c(OCC(=O)NCCc2ccccc2)cc1Br (centres undefined)	none
CCN1CCCC1CNC(=O)c1cc(OC)c(OC)c(OC)c1 (centres undefined)	none
COC(=O)CCCC(=O)N1CCCC(CNS(=O)(=O)c2ccc(OC)cc2)C1 (centres undefined)	MrgX1 antag -4.6
N#CC1=C(N)OC2=C(C(=O)CCC2)C1c1ccccc1 (centres undefined)	none
CN1CCC(Oc2ccc(Sc3ccccc3)cc2)CC1	RGS4 pot -8.2 | RGS4 act valid 86 | RGS4 act ctr 41
CCN1C(=O)C(NC(C)=O)c2cc(OC)ccc21 (centres undefined)	none
COc1ccc2oc(=O)c(C(=O)C[n+]3cccc(C)c3)cc2c1	RGS4 pot -10
O=C(Nc1ccc(Cl)c(C(F)(F)F)c1)[C@@H]1CC=C[C@@H]2CCN(Cc3ccccc3)C(=O)[C@@H]21	MrgX1 allo act 7.25
O=C(NCC1CCCO1)c1cccc(NS(=O)(=O)c2ccccc2)c1 (centres undefined)	none
CCN(CC(=O)NCc1ccc(Cl)cc1)C(=O)CN1C(=O)NC(CC)(c2ccccc2)C1=O (centres undefined)	none
CN1CCCc2cc3c(C(F)(F)F)cc(=O)oc3nc21	RGS4 pot -8
COc1ccccc1N(C(=O)CCl)c1cn(C(C)=O)c2ccccc12	RGS4 pot -8.8 | RGS4 act valid inactive | RGS4 act ctr inactive
COCCNCC(=O)N1c2ccccc2Sc2ccccc21	RGS4 pot -9.49 | RGS4 act valid 93.5 | RGS4 act ctr 40.8
COc1ccc(C(=O)NCc2ccc3c(c2)OCO3)c(OC)c1	none
CCOc1ccc(C2NC(=O)CCC2[N+](=O)[O-])cc1 (centres undefined)	none
O=C(CCN1CCOCC1)N1c2ccccc2Sc2ccc(Cl)cc21	RGS4 pot -8.9 | RGS4 act valid 92 | RGS4 act ctr 90
COc1c(C)cc(Br)cc1C(=O)Nc1cccc(-c2nc3ncccc3o2)c1	RGS4 pot -8.3 | RGS4 act valid 94 | RGS4 act ctr 74
CCCn1c(NC(=O)c2ccc(Cl)c(S(=O)(=O)N3CCCC3)c2)nc2ccccc21	none
C=CCSC(=C(C#N)C#N)c1cc2c([nH]1)CCCC2	RGS4 pot -9.2 | RGS4 act valid 89.5 | RGS4 act ctr 31.8
OCCCCNCc1ccc(OCc2ccccc2)cc1	RGS4 pot -7.8 | RGS4 act valid 60 | RGS4 act ctr 84
O=C(O)c1ccc(NC(=O)C2(c3ccccc3)CCCC2)cc1	none
CCCCCOc1ccc(C(=O)CCN2CCOCC2)cc1	none
CC(=O)N1c2ccccc2C(C)CC12CCCCC2 (centres undefined)	RGS4 pot -7.79 | RGS4 act valid 85.5 | RGS4 act ctr 37.3
CC(C)(C#CCN1CCCCC1)OCCOC(c1ccccc1)c1ccccc1	RGS4 pot -12 | RGS4 act valid 93 | RGS4 act ctr 92
COc1ccc(-c2nn(-c3ccccc3)cc2C(=O)Nc2nccs2)cc1	RGS4 pot -8.7 | RGS4 act valid 68 | RGS4 act ctr inactive
O=C(Nc1ccc(S(=O)(=O)N2CCOCC2)cc1)c1cc(-c2cc(Cl)ccc2O)n[nH]1	RGS4 pot -8.4 | RGS4 act valid 93 | RGS4 act ctr 71
N#CC1=C(N)OC2=C(C(=O)CC(c3ccccc3)C2)C1c1ccc2c(c1)OCO2 (centres undefined)	RGS4 pot -8.2 | RGS4 act valid 92 | RGS4 act ctr 68
CC(C)(C)C(O)(CC#CCN1CCCC1)c1ccccc1 (centres undefined)	RGS4 pot -9.4 | RGS4 act valid 76 | RGS4 act ctr 31
O=C(Nc1cccc(Cl)c1N1CCCC1)c1ccc([N+](=O)[O-])o1	none
COc1ccc(/C=C/C(=O)N(Cc2cccs2)C2CCS(=O)(=O)C2)cc1 (centres undefined)	RGS4 pot -7.5
O=C(NCCN1CCOCC1)N1c2ccccc2Sc2ccccc21	RGS4 pot -11 | RGS4 act valid 83 | RGS4 act ctr 54
[O-]/C(=C(\C(=S)NCc1ccccc1)[n+]1ccccc1)c1ccc(Cl)cc1	none
COc1ccc(C(c2nnnn2Cc2cccs2)N2CCN(c3ccccc3F)CC2)cc1 (centres undefined)	RGS4 pot -7.6 | RGS4 act valid inactive | RGS4 act ctr inactive
Cc1cc(N=Cc2c(O)ccc3ccccc23)no1	none
CC1(C)CC(=O)C2=C(C1)N(c1ccc(Cl)cc1)C(=O)C2(O)C(F)(F)F (centres undefined)	RGS4 pot -14 | RGS4 act valid 79 | RGS4 act ctr 27
CCOc1ccccc1NC(=O)Cn1cnc2c(nnn2-c2cccc(OC)c2)c1=O	none
O=[N+]([O-])c1ccc(N/N=C/c2cn(-c3ccccc3)nc2-c2ccccc2)cc1	MrgX1 antag -4.5
C/C(=N\NC(=O)c1cccnc1)c1cc2ccccc2o1	MrgX1 antag -7.6
CC(=O)OCCN1CCN(C(=O)CN2C(=O)NC(c3ccccc3)(c3ccccc3)C2=O)CC1	none
Cc1ccc2cc(NC(=O)c3ccc(C(C)(C)C)cc3)ccc2n1	RGS4 pot -8.2 | RGS4 act valid 84 | RGS4 act ctr 81
CC(Oc1ccccc1)c1nnc(SCC(=O)NC2CC2)n1C (centres undefined)	none
CCn1c(=O)cc(C(F)(F)F)[nH]c1=S	none
Cc1cc(OCCCCCN2CCCC2)ccc1Cl	RGS4 pot -9.5 | RGS4 act valid 80 | RGS4 act ctr 27
CCCOC1CCCN(Cc2nc(-c3ccc(C(=O)OC)cc3)no2)C1 (centres undefined)	none
CC(C)CSC1=NSC2=NC(=O)/C(=C\c3coc4ccccc4c3=O)C(=N)N12	RGS4 pot -12.1 | RGS4 act valid 98.5 | RGS4 act ctr 99.8
COc1cc(O)c(CC=C(C)C)c(O)c1C(=O)CCc1ccc(O)cc1	RGS4 pot -9.3 | RGS4 act valid 91 | RGS4 act ctr 76
CCN(CC(=O)Nc1ccccc1OC)C(=O)c1cc(-c2ccccc2)nn1-c1ccccc1	RGS4 pot -7.8 | RGS4 act valid 92 | RGS4 act ctr 67
CCOC(=O)c1cc(C)nc(N2CCCCC2)c1C#N	RGS4 pot -11.3 | RGS4 act valid inactive | RGS4 act ctr inactive
